# From PubChem BioAssay
# Activity calls are given as the source filed them.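 How the source made its calls, unless noted: active means compounds giving at least 50% inhibition in the cell-based MKP-3 phosphatase rescue imaging test; inactive means the rest.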
# Experiments:
# [1] = inhibitors of TNFa-induced NFkB p65 translocation, primary screen, imaging, HUVEC, MLSMR starter and 10KST1 sets (AID 438;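 active means inhibition above 20% together with a positive visual image hit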;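 further: compound added about 3h40 before a 20 min TNFalpha stimulation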;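 on inhibition: signal is the nuclear over cytoplasmic p65 intensity ratio per well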); conditions: HUVEC TNFa-induced p65 nuclear translocation; cell count: measured here: nuclei count (cytotoxicity indicator), at 2.08 µM; inhibition: at 2 µM, stronger effect = higher value, 0% TNFa-plus-vehicle, 100% no-TNFa wells
# [2] = endothelial E-selectin expression blockers – imaging, HUVEC, immunofluorescence, MLSMR starter and 10KST1 sets, primary screen (AID 487;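 active means visually confirmed hit in the image check and inhibition above 20%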;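 on inhibition: signal is fraction of cell area covered by stained E-selectin grains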;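 on nuclei count: 100% = median nuclei count of all wells on the same plate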); conditions: HUVEC TNFalpha-induced E-selectin immunofluorescence imaging, at 2 µM; inhibition: stronger effect = higher value; nuclei count: measured here: cell number, toxicity
# [3] = Primary imaging screen for DUSP6 inhibitors that restore phospho-Erk in transfected HeLa cells, chemical complementation (AID 609); conditions: HeLa MKP-3 transfected, phospho-Erk imaging KS statistic, at 10 µM, cells stimulated with TPA for 15 min;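 on inhibition: phospho-Erk level distribution per well compared with pooled transfected vehicle control wells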
# [4] = target: Dual specificity protein phosphatase 6 (Homo sapiens) (UniProt Q16828); test: as above; conditions: HeLa MKP-3 transfected, phospho-Erk imaging KS statistic; at 10 µM; stronger effect = higher value; cells stimulated with TPA for 15 min
# Chain of Dual specificity protein phosphatase 6 (Homo sapiens) (Q16828 whole entry, looked up): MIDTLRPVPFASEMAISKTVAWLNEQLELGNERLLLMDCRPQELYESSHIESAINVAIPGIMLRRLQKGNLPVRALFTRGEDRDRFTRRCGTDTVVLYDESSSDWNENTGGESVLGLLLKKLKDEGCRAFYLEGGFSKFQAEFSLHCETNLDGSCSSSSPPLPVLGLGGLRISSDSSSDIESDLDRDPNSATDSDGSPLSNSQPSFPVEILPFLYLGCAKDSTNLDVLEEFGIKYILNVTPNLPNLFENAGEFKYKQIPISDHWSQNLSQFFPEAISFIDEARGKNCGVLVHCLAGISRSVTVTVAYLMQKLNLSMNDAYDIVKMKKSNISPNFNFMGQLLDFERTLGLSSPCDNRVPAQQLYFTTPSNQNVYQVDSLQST
# [5] = target: Voltage-gated potassium channel subunit beta-2 (Rattus norvegicus) (UniProt P62483); test: inhibitors of rat Kvbeta2 reductase activity – biochemical, NADPH fluorescence, primary screen (AID 622;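 active means fluorescence slope higher than the sample average by over 3 SD, cut at about -0.22 in these data, passing the limit was not always enough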;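 further: slope of raw intensity against log time taken from 70 to 1610 s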); conditions: recombinant KvBeta, 4-cyanobenzaldehyde reduction, at 10 µM, stronger effect = higher value
# Chain of Voltage-gated potassium channel subunit beta-2 (Rattus norvegicus) (P62483 whole entry, looked up): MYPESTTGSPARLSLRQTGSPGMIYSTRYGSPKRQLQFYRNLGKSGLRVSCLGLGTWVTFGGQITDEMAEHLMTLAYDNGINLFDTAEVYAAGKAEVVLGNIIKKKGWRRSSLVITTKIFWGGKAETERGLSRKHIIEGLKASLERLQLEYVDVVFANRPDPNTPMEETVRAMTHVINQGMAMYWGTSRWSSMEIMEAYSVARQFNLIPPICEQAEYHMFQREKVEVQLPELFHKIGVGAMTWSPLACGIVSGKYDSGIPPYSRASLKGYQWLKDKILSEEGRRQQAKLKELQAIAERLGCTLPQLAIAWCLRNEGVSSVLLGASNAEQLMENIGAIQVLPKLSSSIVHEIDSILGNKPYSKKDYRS
# [6] = target: Voltage-gated potassium channel subunit beta-2 (Rattus norvegicus) (UniProt P62483); test: enhancers of rat Kvbeta2 NADPH turnover – biochemical, NADPH fluorescence, primary screen (AID 623;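 active means NADPH fluorescence slope more negative than the mean of all samples by about 3 SD, 99.7% confidence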;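 further: fluorescence intensity change per second fitted from 20 to 320 s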); conditions: Recombinant KvBeta, NADPH fluorescence decrease slope, 10 min; at 10 µM; stronger effect = lower value
# [7] = target: Alpha-2C adrenergic receptor (Homo sapiens) (UniProt P18825); test: compounds altering alpha2C-coupled GIRK flux – cell-based, HEK293 alpha2C/GIRK1/2, thallium flux, primary screen (AID 624;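 active means fluorescence slope after compound addition differing from the mean of all screened samples at 99.7% confidence, in either direction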;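 further: slope of fluorescence ratio to pre-addition baseline per second over 15 to 24 s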); conditions: thallium flux BTC fluorescence, at 10 µM, actives lie on both sides
# Chain of Alpha-2C adrenergic receptor (Homo sapiens) (P18825 whole entry, looked up): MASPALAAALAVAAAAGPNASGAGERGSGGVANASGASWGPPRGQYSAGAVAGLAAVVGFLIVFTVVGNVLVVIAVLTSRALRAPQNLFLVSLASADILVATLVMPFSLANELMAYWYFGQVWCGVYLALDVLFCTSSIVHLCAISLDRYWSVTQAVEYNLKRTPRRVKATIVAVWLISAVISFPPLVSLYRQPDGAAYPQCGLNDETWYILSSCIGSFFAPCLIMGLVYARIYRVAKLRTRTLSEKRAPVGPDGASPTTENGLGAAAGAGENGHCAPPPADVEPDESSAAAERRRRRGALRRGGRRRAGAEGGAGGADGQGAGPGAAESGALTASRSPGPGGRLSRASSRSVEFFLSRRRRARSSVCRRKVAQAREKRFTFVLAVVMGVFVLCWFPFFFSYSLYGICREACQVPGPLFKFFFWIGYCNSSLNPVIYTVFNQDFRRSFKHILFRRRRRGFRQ
# [8] = inhibitors of larval lipid processing in zebrafish, primary screen, whole organism, PED6 fluorescence, gall bladder and intestine (AID 686;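 active means a full or partial loss of lipid-probe fluorescence in the fish gall bladder, intestine or both, judged by eye; inactive means no fluorescence loss, or compound toxic to the fish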;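 further: larvae 5 to 7 days old with five fish per well; signal comes from phospholipase A2 cleavage of quenched PED6 carried via bile; overnight exposure to compound and PED6 before scoring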); conditions: Zebrafish larvae PED6 lipid processing, fluorescence scoring; screened at 20 µM (by protocol)
# Outline: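 Doses: 20 µM single dose. Test system: live zebrafish larvae aged 5-7 days, whole organism. Quantity: five larvae per well. Measured by: By-eye fluorescence microscopy. Reagent: ingested quenched lipid PED6 at 100 nM. Read-out: visual per-well fluorescence inhibition score. Times: overnight exposure of larvae to compound plus PED6.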
# [9] = loss of swimming-algae plug formation – whole organism, Chlamydomonas reinhardtii, WT vs cilia-less mutant, absorbance, 96-well, primary screen (AID 463189;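 active means inhibition at or above 50% relative to wild type and mutant plate controls; inactive means inhibition below 50%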;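 further: 0% = wild type cc124 cells in DMSO and 100% = ciliumless bld1 mutant cells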); conditions: Chlamydomonas reinhardtii gravitaxis, OD600 absorbance, 2 days; at 10 µM; stronger effect = higher value
# [10] = measured here: cell density z-score
# [11] = measured here: nuclear c-Myc green intensity z-score
# [12] = measured here: nuclear pErk red intensity z-score, stronger effect = higher value
SMILES,cell count [1],inhibition [1],inhibition [2],nuclei count [2] [%],"z-score [3, 10]","z-score [3, 11]","z-score [3, 12]",inhibition [4],fluorescence slope [5],NADPH fluorescence slope [6],slope [7],outcome [8],inhibition [9]
COc1ccccc1N1CCN(C(=O)c2c(C)cc(=O)oc2C)CC1,275,-1.5% (inactive),-18.9% (inactive),95.9,-0.53,2.24,-0.762,11.4% (inactive),-0.461 (inactive),-8.2e-05 (inactive),0.00477 (inactive),inactive,-9.22% (inactive)
Cc1[nH]c2ccc3c(ncn3CCC#N)c2c1C,616,-7.5% (inactive),-48.6% (inactive),166,-0.136,0.347,0.974,18.2% (inactive),-0.5 (inactive),-3.5e-05 (inactive),0.00512 (inactive),inactive,11.7% (inactive)
Cc1cc(C)n(Cc2ccc(C(=O)NCCC3=CCCCC3)o2)n1,333,-8% (inactive),-28.7% (inactive),119,0.702,0.069,-0.61,8.76% (inactive),-0.456 (inactive),-0.000101 (inactive),0.00523 (inactive),inactive,16.8% (inactive)
C=CCc1cccc(/C=N/c2ncn[nH]2)c1O,470,-9% (inactive),-90.5% (inactive),148,-0.648,0.659,-0.784,11.9% (inactive),-0.491 (inactive),-0.000107 (inactive),0.00453 (inactive),inactive,-13.3% (inactive)
O=C(Nc1nc(NC(=O)c2ccco2)n(-c2ccccc2)n1)c1ccccc1,339,-8.5% (inactive),-1.3% (inactive),157,0.978,-0.403,-0.743,-7.01% (inactive),-0.452 (inactive),-0.000125 (inactive),0.00175 (inactive),inactive; toxic,1.31% (inactive)
Cc1c(/C(O)=C2\C(=O)C(=O)N(CCN(C)C)C2c2cccs2)cnn1-c1ccccc1 (stereo unspecified),544,1.9% (inactive),-68.6% (inactive),127,1.03,-0.0076,0.683,-5.26% (inactive),-0.578 (inactive),-3.3e-05 (inactive),0.00515 (inactive),inactive,-16.4% (inactive)
CC(C)OC(=O)C(C#N)c1nc2ccccc2nc1N1CCCC1 (stereo unspecified),485,-22.5% (inactive),-48.2% (inactive),129,2.22,-1.34,-1.3,22.7% (inactive),-0.543 (inactive),-1.4e-05 (inactive),0.00397 (inactive),inactive,5.71% (inactive)
Cc1cc(=O)oc(C)c1C(=O)NCCN1CCOCC1,476,-0.5% (inactive),-10.6% (inactive),92.4,-0.82,0.575,1.34,-1.75% (inactive),-0.491 (inactive),-1.8e-05 (inactive),0.00592 (inactive),inactive,21.9% (inactive)
CCCc1nn(C)c2c1C(c1cccnc1)C(C#N)=C(N)O2 (stereo unspecified),521,-5.3% (inactive),-50.3% (inactive),183,0.834,0.991,-0.817,9.61% (inactive),-0.274 (inactive),4.2e-08 (inactive),0.00487 (inactive),inactive,14.7% (inactive)
O=C(c1coc(=O)c(Br)c1)N1CCCc2ccccc21,384,-0.8% (inactive),-39.7% (inactive),134,-0.336,-1.15,0.12,3.42% (inactive),-0.437 (inactive),-8e-05 (inactive),0.00466 (inactive),inactive,36.5% (inactive)
CCOc1ccc(-n2c(SCc3ccc(C#N)cc3)nnc2-c2cccnc2)cc1,343,-6% (inactive),6.3% (inactive),157,0.958,-0.128,0.447,13.4% (inactive),-0.421 (inactive),-0.00013 (inactive),0.00481 (inactive),inactive,-11.3% (inactive)
COC(=O)c1c(C)noc1-c1cc(C)on1,514,5.6% (inactive),63.3% (inactive),177,-1.72,0.497,0.322,3.56% (inactive),-0.533 (inactive),-4e-05 (inactive),0.00511 (inactive),inactive,-9.07% (inactive)
CC(=O)Nc1cc2c(cc1Br)OCCO2,524,-18.7% (inactive),-80.8% (inactive),169,-0.0183,1.62,-0.826,16.1% (inactive),-0.519 (inactive),-3.4e-05 (inactive),0.00516 (inactive),inactive,33.1% (inactive)
Cn1c(OCc2ccc3c(c2)OCO3)nc2c1c(=O)n(Cc1cccc(Cl)c1)c(=O)n2C,646,5.7% (inactive),-35.9% (inactive),149,-0.768,0.366,0.018,9.61% (inactive),-0.484 (inactive),-0.000102 (inactive),0.00957 (inactive),inactive,4.63% (inactive)
Cc1oc2cc(O)cc(C)c2c(=O)c1-c1cnn(-c2ccccc2)c1,578,-1.3% (inactive),-189% (inactive),149,0.4,1.63,0.0441,15.9% (inactive),-0.509 (inactive),-5.7e-05 (inactive),0.00468 (inactive),inactive,20.5% (inactive)
CC1(C)Cc2nc(NCCCO)c(C#N)cc2CO1,503,-6% (inactive),29.1% (inactive),94.8,-0.759,0.0263,-0.295,-11.9% (inactive),-0.421 (inactive),-0.000243 (inactive),0.00519 (inactive),inactive,5% (inactive)
CCOC(=O)CC1=C(C(=O)OCC)C(c2ccc(OC)c(OC)c2)C(C#N)=C(N)O1 (stereo unspecified),471,-4.3% (inactive),-157% (inactive),163,-0.376,-0.993,-1.45,4.25% (inactive),-0.359 (inactive),6.8e-06 (inactive),0.00447 (inactive),inactive,24.9% (inactive)
COc1ccc(NC(=O)Nc2cccc(C(=O)N3CCOCC3)c2)cc1OC,543,0% (inactive),-176% (inactive),131,0.702,-0.546,-0.00586,12.3% (inactive),-0.527 (inactive),-7.4e-05 (inactive),0.00529 (inactive),inactive,12.3% (inactive)
O=C(O)c1nsc(Cl)c1Cl,628,-18.8% (inactive),39.2% (inactive),170,-0.315,-1.86,0.801,-6.06% (inactive),-0.386 (inactive),-3.3e-06 (inactive),0.00603 (inactive),inactive,6.17% (inactive)
N#Cc1c(SCC(=O)O)nc(N2CCCCC2)c2c1CCCC2,555,7.3% (inactive),-50% (inactive),123,0.186,-1.79,0.996,16.8% (inactive),-0.535 (inactive),-4.5e-05 (inactive),0.00499 (inactive),inactive,6.88% (inactive)
CN1C2C=C3C(C#N)=C(N)C(C#N)(C#N)[C@@H](c4cccs4)C3C1CC2 (stereo partly specified),494,-6.5% (inactive),-7.4% (inactive),116,0.352,-1.56,0.939,22.7% (inactive),-0.419 (inactive),2.6e-06 (inactive),0.00481 (inactive),inactive,-3.84% (inactive)
CC(C)(C)c1cccc(/C=N/O)c1O,519,-19.1% (inactive),-214% (inactive),140,2.16,-0.74,-1.64,7.93% (inactive),-0.526 (inactive),-2.2e-05 (inactive),0.00592 (inactive),inactive,9.58% (inactive)
O=C(O)CC(SCc1ccc(C(=O)O)o1)C(=O)O (stereo unspecified),330,-17.8% (inactive),-29.5% (inactive),105,1.04,-0.311,-0.367,5.57% (inactive),-0.528 (inactive),-7.5e-06 (inactive),0.00659 (inactive),inactive,48.4% (inactive)
CSc1nc(N)nc(SCC(=O)CC(=O)OC(C)C)c1C#N,553,-7.1% (inactive),-118% (inactive),212,0.352,-0.157,-2.15,16.8% (inactive),-0.372 (inactive),-4.1e-07 (inactive),0.00422 (inactive),inactive,11.6% (inactive)
COC(=O)Cn1cc(C(=O)OC)cc(Br)c1=O,507,-0.8% (inactive),-135% (inactive),136,0.966,0.177,0.211,-8.76% (inactive),-0.539 (inactive),-3.3e-05 (inactive),0.00509 (inactive),inactive,-6.78% (inactive)
CCCCC(C(=O)O)C(C)CC(=O)Nc1cccc(C(=O)O)c1 (stereo unspecified),630,-4.4% (inactive),-102% (inactive),176,0.159,-1.73,0.323,18.6% (inactive),-0.486 (inactive),-0.000152 (inactive),0.00384 (inactive),inactive,0.959% (inactive)
Cc1cc(C(F)(F)F)c(C#N)c(SCC(=O)NC2CC2)n1,541,-11.5% (inactive),2.6% (inactive),99.8,1.52,-0.242,-0.534,15.5% (inactive),-0.514 (inactive),-3.6e-05 (inactive),0.0063 (inactive),inactive,7.84% (inactive)
